Results on 96 compounds are retold here after ChEMBL document CHEMBL4513216, “Probing the Open Global Health Chemical Diversity Library for Multistage-Active Starting Points for Next-Generation Antimalarials” (ACS Infect Dis, 2020).

A short description of the series: Toxicity liver stage against HepG2, at 10uM. It is filed as cell-based. Further details: test concentration 10 uM, cell line HepG2-A16-CD81EGFP. To be noted: human, HepG2-A16-CD81EGFP cells; read-out: INHIBITION
The gist of the method:
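Uninfected HepG2-A16-CD81EGFP cells, 3 × 10^3 per well, 1536-well, plated on prespotted compound at 10 μM final, parasite-free screening media added to match infected plates; puromycin 10 μM positive, DMSO 0.5% negative; run in parallel with 48 h PbLuc assay at 37 °C, 5% CO2; viability by CellTiter-Glo luminescence, normalized to controls.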
Regarding `O=c1[nH]c(NCCO)nc2c1C1(CCCC1)Cc1ccccc1-2`, the cytotoxicity at 10 µM was 8.13%.

With `Cc1n[nH]c2c1C(c1ccc(Br)cc1)SCC(=O)N2` (stereo unspecified), the cytotoxicity at 10 µM is 6.5%.

For the compound `Cc1nn2c(-c3snnc3C)nnc2s1`, the cytotoxicity at 10 µM is -4.19%.

For the compound `Cc1noc(CNC(=O)C2CSCCC(=O)N2)n1` (stereo unspecified), the cytotoxicity at 10 µM was 2.42%.

Regarding `Cc1cnc2n(c1=O)CC(C(=O)Nc1ccon1)CS2` (stereo unspecified), the cytotoxicity at 10 µM turned out to be 0.595%.

For `CS(=O)(=O)N1C[C@H](C(=O)Nc2cnccn2)C[C@H]2OCC[C@H]21`, the cytotoxicity at 10 µM worked out at 10.7%.

For the compound `CCS(=O)(=O)N1CCCC2(CCCN2C(=O)c2cn(C)cn2)C1` (stereo unspecified), the cytotoxicity at 10 µM was determined as 8.16%.

Consider `Cn1cc(C2CC(=O)NC23CCN(C(=O)NC2CC2)CC3)cn1` (stereo unspecified), for which the cytotoxicity at 10 µM was determined as 4.97%.

As for `CC(C)NC(=O)c1cc2c([nH]c1=O)CC(c1cccs1)CC2=O` (stereo unspecified), the cytotoxicity at 10 µM was -3.01%.

As for `CC(C)OCCCNC(=O)CN(c1ccc(F)c(F)c1)S(C)(=O)=O`, the cytotoxicity at 10 µM was 9.96%.

For `CC(C)Nc1nc(N2CCCC2)nc2c1CN(C(C)C)CC2`, the cytotoxicity at 10 µM came out at 2.06%.

In the case of `Cc1nn(C)c2c(NCCCn3cccn3)nc(C(C)C)nc12`, the cytotoxicity at 10 µM was found to be 6.67%.

Regarding `Cc1nn(C)c(C)c1C(=O)NN1CCOCC1`, the cytotoxicity at 10 µM worked out at 7.83%.

Turning to `Oc1nc(N2CCCC2)nc2c1CCN(Cc1ccsc1)CC2`, the cytotoxicity at 10 µM is -12%.

Consider `NC(=O)c1cc2c(nc1N)CCN(C(=O)C1CCCCC1)C2`, for which the cytotoxicity at 10 µM is -21.8%.

Take `Cc1noc(C)c1-c1ccc(C2CCCN2C(=O)c2ccncn2)nc1` (stereo unspecified): the cytotoxicity at 10 µM was -4.45%.

On to `Cc1nc(N)sc1C(=O)N1Cc2ccccc2OC2(CCOCC2)C1`, for which the cytotoxicity at 10 µM was -24.6%.

Regarding `O[C@H]1CN(CCOc2ccc(F)cc2)CC[C@@]12CCCO2`, the cytotoxicity at 10 µM was -28.8%.

For the compound `Cc1occc1-c1nc(NC2CCCC2)ncc1-c1ccccn1`, the cytotoxicity at 10 µM is -20.9%.

As for `COCc1cc(O)nc(C2CCCN(Cc3ccc(OC)cc3)C2)n1` (stereo unspecified), the cytotoxicity at 10 µM was -1.25%.

For `CN(C)S(=O)(=O)NC(=O)CC(c1ccccc1)C(F)(F)F` (stereo unspecified), the cytotoxicity at 10 µM was -39.5%.

In the case of `CCNC(=O)c1cnc(Sc2nccn2C)c(Cl)c1`, the cytotoxicity at 10 µM was -49.2%.

On to `COCCNc1nc(-c2ccc(S(=O)(=O)N3CCCCCC3)cc2)cs1`, for which the cytotoxicity at 10 µM was -32.7%.

For the compound `N#CCCN(Cc1ccccn1)C(=O)c1cccc(CN2CCCC2)c1`, the cytotoxicity at 10 µM turned out to be 4.93%.

As for `Cc1c(NCc2ccccc2C#N)cccc1-n1cnnn1`, the cytotoxicity at 10 µM was 15.4%.

For `CC(C)CC(=O)N(C)Cc1nc(C(F)(F)F)cs1`, the cytotoxicity at 10 µM amounted to 8.32%.

On to `CC(C)NC(=O)CCNC(=O)CCc1cc(Cl)cs1`, for which the cytotoxicity at 10 µM was -2.59%.

With `Cc1noc(C)c1CN(C)C(=O)c1nc(N2CCCC2)ncc1Cl`, the cytotoxicity at 10 µM is -41.6%.

Consider `CN(C)C(CNC(=O)CCNC(=O)OCC(F)(F)F)c1ccsc1` (stereo unspecified), for which the cytotoxicity at 10 µM was -45.2%.

For the compound `Cc1nn(C)c(C)c1C1COCCN1C(=O)CC(C)(C)C` (stereo unspecified), the cytotoxicity at 10 µM is -5.07%.

For the compound `Cc1nc2c(C#N)cnn2c(C)c1CCC(=O)N(C)C(C)C(C)C` (stereo unspecified), the cytotoxicity at 10 µM was -43.7%.

For `COc1cccnc1NC(=O)c1ccc(COCC(F)(F)F)cc1`, the cytotoxicity at 10 µM was -2.4%.

`CCSCc1cccc(NCc2cccnc2)c1`: the cytotoxicity at 10 µM was -1.32%.

On to `NC(=O)NC(=O)CCN1CCN(CC2CC2)c2ccccc21`, for which the cytotoxicity at 10 µM amounted to 17.9%.

For the compound `CCOc1ccc(CNC(=O)N(C)CC(C)(C)O)cc1C`, the cytotoxicity at 10 µM stood at 4.3%.

As to `Cc1cnc(CN2CCC(N(C)Cc3nnc(C)n3C)C2)cn1` (stereo unspecified), the cytotoxicity at 10 µM is -10.7%.

Take `O=C(C1SCCc2sccc21)N1CCCCC1` (stereo unspecified): the cytotoxicity at 10 µM amounted to 9.78%.

In the case of `CC(C)c1cccc(S(=O)(=O)NCCCN2CCC(O)CC2)c1`, the cytotoxicity at 10 µM turned out to be 12.9%.

Take `Cc1csc(N2CCN(Cc3cccnc3)CC2C)n1` (stereo unspecified): the cytotoxicity at 10 µM worked out at 11.2%.

Take `COc1ccc(N(C(=O)c2cnc(C)cn2)C(C)C)cc1F`: the cytotoxicity at 10 µM was -2.96%.

Turning to `O=C(COc1ccccc1)N(Cc1ccncc1)C1CC1`, the cytotoxicity at 10 µM is -46.1%.

On to `CCOc1cccc(CNC(=O)CN2CCC3(CCOC3)C2)c1` (stereo unspecified), for which the cytotoxicity at 10 µM was -42.1%.

For the compound `CCN(C(=O)CN1CCCC1c1cc(C)no1)c1ccccc1C` (stereo unspecified), the cytotoxicity at 10 µM is -0.264%.

`CC(C)COCCC(=O)NS(=O)(=O)c1ccc(Cl)s1`: the cytotoxicity at 10 µM is -21.6%.

Consider `Cc1noc(C)c1CN1CCN(c2ccnc(-c3ccccc3)n2)CC1`, for which the cytotoxicity at 10 µM came to 6%.

On to `COc1ccc2cc(CNc3c(C)nn(C(C)C)c3C)ccc2c1`, for which the cytotoxicity at 10 µM was -56.6%.

Regarding `CCOCC(=O)Nc1ncn(Cc2cccc(Br)c2)n1`, the cytotoxicity at 10 µM was -5.53%.

As for `c1coc(CNCC2Cn3nncc3CO2)c1` (stereo unspecified), the cytotoxicity at 10 µM is -92.5%.

In the case of `O=C(CC(F)(F)F)N1C[C@H]2CCN[C@H]2C1`, the cytotoxicity at 10 µM was 2.95%.

As for `COCc1cnc2n1CCN(C(=O)c1cc3ccccc3o1)C2C` (stereo unspecified), the cytotoxicity at 10 µM is -105%.

Consider `Cc1[nH]c2ccccc2c1-c1ccnc(NCCN2CCOCC2)n1`, for which the cytotoxicity at 10 µM was found to be 7.12%.

With `Cc1ncc(CC(=O)N2CCCCC2CCN2CCCC2)c(=O)[nH]1` (stereo unspecified), the cytotoxicity at 10 µM is -9.2%.

Take `CC(C)[C@@H]1CN(C(=O)NCc2ccco2)C[C@H]1NS(=O)(=O)N(C)C`: the cytotoxicity at 10 µM stood at 6.14%.

On to `CN1CCN([C@@H]2CCN(CC3=Cc4cc(Cl)ccc4OC3)C[C@H]2O)CC1`, for which the cytotoxicity at 10 µM is -5.87%.

With `Cn1ncc2c(NC3CCCN(C(=O)C4CC4)C3)nc(C(C)(C)C)nc21` (stereo unspecified), the cytotoxicity at 10 µM amounted to 12%.

Take `Cc1nc(CN2CCCC(CCc3cccc(C(F)(F)F)c3)C2)co1` (stereo unspecified): the cytotoxicity at 10 µM is -0.0825%.

As to `Cc1cc(-n2cccn2)ccc1CN1CCOCC(CN(C)C)C1` (stereo unspecified), the cytotoxicity at 10 µM is -38.2%.

With `Cn1ncc2c(NC3CCSC3)nc(-c3ccncc3)nc21` (stereo unspecified), the cytotoxicity at 10 µM amounted to 21.6%.

On to `CCn1cc(CN2CCC(NS(C)(=O)=O)CC2)cc1C#N`, for which the cytotoxicity at 10 µM was -4.18%.

Consider `OCCC1CN(c2ncnc3[nH]cnc23)CCN1Cc1ccccc1` (stereo unspecified), for which the cytotoxicity at 10 µM is 11.9%.

For `O=C(C1CCC1)N1CCC(C(=O)N2CCC(c3ccc(F)cc3)C2)CC1` (stereo unspecified), the cytotoxicity at 10 µM is -39.8%.

With `Cc1ncc2c(c1CNC(=O)C1(c3ccc(F)cc3)CC1)CCNC2`, the cytotoxicity at 10 µM was -46.6%.

Consider `COCCC1(C(=O)O)CCN(c2cc(C)c3ccccc3n2)CC1`, for which the cytotoxicity at 10 µM is -41.6%.

With `CCc1ccc(CN2CCN(c3ccc(C#N)cc3)C(=O)C2)nc1`, the cytotoxicity at 10 µM was -1.32%.

For the compound `CN(Cc1n[nH]c2c1CCCC2)c1nc(C2CC2)nc2c1CCNCC2`, the cytotoxicity at 10 µM is -10.3%.

For `CCc1nc(N)nc(NCCC(=O)N2CCCC2)c1C`, the cytotoxicity at 10 µM is -42.5%.

Regarding `O=C(c1ccc(=O)[nH]c1)N1CCc2c(nc(-c3cccnc3)[nH]c2=O)C1`, the cytotoxicity at 10 µM amounted to 9.84%.

For `CCOC(=O)C1(CCOC)CCCN(Cc2nccn2CC)C1` (stereo unspecified), the cytotoxicity at 10 µM was 10.8%.

With `COc1ccc(C(=O)C2CCCN(c3cc(C#N)ccn3)C2)cc1F` (stereo unspecified), the cytotoxicity at 10 µM was -0.0739%.

On to `CNC(=O)c1cn2cc(-c3ccccc3Cl)n(CC=C(C)C)c(=O)c2n1`, for which the cytotoxicity at 10 µM is -7.05%.

With `CCN(CCn1cccn1)Cc1nc(-c2ccc(F)cc2)oc1C`, the cytotoxicity at 10 µM was 1.07%.

On to `CC(C)NC(=O)c1nc(Cn2c(C(F)F)nc3ccccc32)no1`, for which the cytotoxicity at 10 µM came to 9.34%.

Turning to `CCC[C@H]1CN(Cc2cc(C#N)n(C)c2C)C[C@@H]1NS(=O)(=O)CC`, the cytotoxicity at 10 µM is -153%.

On to `Cc1ccc(C)c(NC(=O)c2coc(C)n2)c1`, for which the cytotoxicity at 10 µM is -5.97%.

With `COc1ccc(C2(NC(=O)CCn3cncn3)CCCCC2)cc1`, the cytotoxicity at 10 µM was -3.12%.

For the compound `N#Cc1cccc(C(=O)N2CCN(c3ncccn3)CC2)c1`, the cytotoxicity at 10 µM was -0.0581%.

As for `O=C(CCCn1cncn1)NC1CCc2nccn2C1` (stereo unspecified), the cytotoxicity at 10 µM was found to be 2.03%.

`Cc1cc(CN2CCN(CC(O)c3ccc(C)c(C)c3)CC2)no1` (stereo unspecified): the cytotoxicity at 10 µM is -2.96%.

For the compound `Cc1ncsc1C(=O)NC1CCN(Cc2ccc(C(F)(F)F)cc2)CC1`, the cytotoxicity at 10 µM was 15.5%.

Regarding `CC(NC(=O)Nc1cccnc1N1CCCC1)c1ccn(C)c1` (stereo unspecified), the cytotoxicity at 10 µM was -24.6%.

As for `Cc1cnn(CCC(=O)N2CCN(c3nc(C)cs3)CC2)c1`, the cytotoxicity at 10 µM is -11.9%.

Turning to `CN(Cc1cccs1)C(=O)CS(=O)(=O)Cc1ccc(Cl)c(Cl)c1`, the cytotoxicity at 10 µM is 0.866%.

On to `Cc1ccc([C@]2(O)CC[C@H]3CN(Cc4cccc(Cl)c4Cl)C[C@H]32)nc1`, for which the cytotoxicity at 10 µM turned out to be 9.42%.

Regarding `Cc1ccc(N2C[C@H]3CCC[C@@H](CN4CCOCC4)[C@H]3C2)nn1`, the cytotoxicity at 10 µM amounted to 10.7%.

Take `Cc1ccsc1C(=O)N1CCc2ncc(CN(C)C)n2CC1`: the cytotoxicity at 10 µM is -101%.

As to `Cn1cc(CN2CCn3cc(CNC(=O)c4cccn4C)nc3C2)cn1`, the cytotoxicity at 10 µM came to 1.85%.

`COCCN1CCN(C(=O)N2CCCC2)Cc2ccc(C)nc21`: the cytotoxicity at 10 µM was -65.5%.

Take `Clc1ccc(COCC2CCN(Cc3ccccn3)CC2)cc1`: the cytotoxicity at 10 µM stood at 4.94%.

In the case of `O=C(NC1CC1)N1CCc2ccc(=O)n(CCN3CCCC3)c2CC1`, the cytotoxicity at 10 µM is -0.603%.

Consider `CC1COC2(CCN(C(=O)Cc3ccncc3)CC2)C1` (stereo unspecified), for which the cytotoxicity at 10 µM was -105%.

For `Cn1cc(CN2CC[C@H]3O[C@@H](C(=O)NC4CC4)CC[C@H]32)cn1`, the cytotoxicity at 10 µM was -1.55%.

Regarding `c1cncc(COCc2n[nH]c3c2CN(Cc2ccco2)C3)c1`, the cytotoxicity at 10 µM was 9.01%.

In the case of `CCC1=N[C@@]2(CC[C@@H]3CN(Cc4ccc(F)cc4)C[C@@H]32)C(=O)N1C`, the cytotoxicity at 10 µM is -106%.

For the compound `CC(C)n1nc(CN2CCOCC2)c2c1CN(C(=O)c1ccno1)C2`, the cytotoxicity at 10 µM turned out to be 2.62%.

Regarding `CC(=O)N1CCCC1c1nnn2cc(-c3ccncc3)ccc12` (stereo unspecified), the cytotoxicity at 10 µM stood at 7.28%.

In the case of `c1ccc(CN2CCCC3(CCN(CC4CCCO4)CC3)C2)nc1` (stereo unspecified), the cytotoxicity at 10 µM is -115%.
